Yeast growth inh – chemicals that inhibit yeast BB579 growth in restrictive medium (lifespan-shortening candidates). S. cerevisiae BB579 growth, OD615, 48 h. inhibition, % at 10 µM. 140,000 tested, 0.51% active. AID 804;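 active = inhibition above a set limit, 3 SD over the mean compound inhibition, cut at about 44% in these data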
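System: Saccharomyces cerevisiae DeaD strain BB579, replicative lifespan model yeast | Buffer or medium: Restrictive glucose-based CSMM-D medium | Times: 4 h preincubation and 48 h exposure at 30 °C | Detection: OD615 turbidity measurement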
RAM inhibit – yeast RAM network inhibition; 190,000 tested, 1.8% active; S. cerevisiae dse1pr::URA3 reporter, 5-FOA growth OD615, 2 d; analog-sensitive cbk1-as2 kinase mutant strain; inhibition, % at 50 µM;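 active = inhibition above a set limit, 3 SD over mean compound inhibition, cut at about 8.4% in these data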;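 note: 0% = DMSO-only wells with no growth and 100% = 10 µM 1-NA-PP1 full growth; inhibition rescues growth on 5-FOA so higher OD means more RAM inhibition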
Measles CPE – protection of cells from measles virus | protection (pct of control), % at 4 µM | Measles virus-infected cells, CPE protection, absorbance | 140,000 tested, 1.5% active; in the data active = protection mostly above about 24%, no sharp cut-off; inactive = mostly below about 26%
Yeast lifespan up – extends the lifespan of yeast | S. cerevisiae growth with nicotinamide, OD615; deaD strain in restrictive glucose medium | 130,000 tested, 0.68% active | AID 775 | inhibition of the nicotinamide effect, % at 10 µM;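 active = inhibition above a set limit, placed 3 SD over the median of all compounds, cut at about 26% in these data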;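 note: 0% = nicotinamide-treated wells and 100% = cells grown without nicotinamide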
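System: Modified budding yeast, DeaD strain | Buffer or medium: Restrictive glucose medium | Also added: 1.5 mM nicotinamide | Doses: 10 µM single point, 0.25% DMSO | Schedule: 48 h compound exposure at 30 °C, humidified | Detection: Absorbance at 615 nm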
The depositor's hits bear a star; . = no result given. Compounds with a hit are over-represented: about 3.8% of the library has one in this group of screens.

SMILES | Yeast growth inh | RAM inhibit | Measles CPE | Yeast lifespan up
CCOCCCn1cnc2c(c1=O)c1nc3ccccc3nc1n2-c1ccccc1 | -4 | 3 | 43* | -8
O=C(O)c1ccc2c3c(ncnc13)-c1ccccc1C2=O | 96* | -1 | 28 | -10
N#CC1(C#N)[C@@H](C(=O)C23CC4CC(CC(C4)C2)C3)C12CCOCC2 | -23 | 4 | 4 | -1
COc1ccc(C(C#N)N2CCC(c3ccccc3)=N2)cc1OC (stereo not drawn) | . | 3 | . | .
CCCc1oc(C(=O)O)cc1CN1CCOCC1 | -46 | 1 | 34* | -3
c1ccc(Nc2nc(-c3ccccn3)cs2)cc1 | 29 | 1 | 15 | -9
CN1C(=O)c2ccccc2Sc2ccc(NC(=O)N3CCCC3)cc21 | -43 | 6 | 6 | 15
O=[N+]([O-])c1ccc(N2CCN(CCOc3nonc3-c3ccccc3)CC2)c(Cl)c1 | -36 | 1 | 38* | -21
CCNC(=S)NNC(=O)C1CCCCC1 | -52 | 2 | 28* | 36
O=C(COC(=O)/C=C/c1ccc(F)cc1)Nc1ccccc1-c1ccccc1 | -19 | 8 | 15 | 1
CC(C)(C)C(=O)COC(=O)c1ccccc1O | -41 | 0 | 8 | 29
CCOC(=O)c1cc(-c2ccc3c(c2)OCCO3)nc2c1c(C)nn2CCC#N | -41 | 9.0* | 6 | -32
COC(=O)c1c(-c2ccccc2)csc1NC(=O)c1ccco1 | 1 | 3 | 26 | -8
CC(C)(C)C(=O)CNCC(=O)C(C)(C)C | . | 1 | . | .
CCCc1cc(C(=O)Cc2ccc(F)cc2)c(O)cc1O | 92* | -2 | 3 | -23
COc1cccc(C(=O)NNC(=S)NC2CCCCC2)c1 | -10 | 1 | 25* | -3
O=C(CSc1nnnn1-c1cccc2ccccc12)N1CCOCC1 | -42 | 1 | 36* | -13
O=C(COC(=O)c1cc(S(=O)(=O)N2CCOCC2)ccc1O)NCCc1ccccc1 | -49 | 1 | 39* | -12
N#Cc1c(SCC(N)=O)nsc1SCc1ccc(Cl)cc1 | -73 | 9.2* | 5 | -2
CN(C)CCOc1ccccc1Cc1ccccc1 | -7 | 1 | 44* | 1
CC(C)(C)C1CCC(C(=O)OCC(=O)c2ccc[nH]2)CC1 (stereo not drawn) | -34 | 1 | 5 | 6
CSC1=N/C(=C\c2c(F)cccc2Cl)C(=O)S1 | -20 | 3 | 8 | 31*
O=C(CN1CCN(c2ccccc2)CC1)Nc1ccc(Oc2ccccc2)cc1 | -31 | 0 | 16 | -8
Cc1cc(N2CCN(C(=O)c3ccco3)CC2)n2ncnc2n1 | -18 | 1 | 3 | .
CN(C)c1nc(N(C)C)nc(N(C#N)CCOc2ccccc2)n1 | -46 | 9.8* | 17 | .
SMILES | Yeast growth inh | RAM inhibit | Measles CPE | Yeast lifespan up
O=C(N/N=C/c1ccc(Br)cc1)c1ccc(Br)o1 | -32 | 1 | 22 | -6
CCOC(=O)N1CCC(NC(=O)C2CCN(c3ccc(N4CCOCC4)nn3)CC2)CC1 | -40 | 1 | 48* | -24
O=C(OCC(=O)N1CCN(C(=O)c2ccco2)CC1)c1cc(-c2ccco2)nc2ccccc12 | -65 | 7 | 7 | -19
CCN(CC(=O)Nc1cccc(C(C)=O)c1)S(=O)(=O)c1ccc(C)cc1 | . | 2 | . | .
Clc1ccc(-c2nnc3sc(Cc4cccs4)nn23)c(Cl)c1 | 3 | 3 | 68* | -10
CCCNC(=O)/C=C/C(=O)O | . | 0 | . | .
Cc1cc(NC(=O)CCN2C(=O)C3C4C=CC(C4)C3C2=O)c2ccccc2n1 (stereo not drawn) | -25 | 2 | 45* | -10
O=C(CCc1[nH]c2ccccc2c1Sc1ccccc1)NCCO | -15 | -1 | 5 | -3
CC(=C/C(=O)O)/C=C/c1ccco1 | -24 | -1 | 7 | 28*
CC(NC(=O)CCCCCN1C(=O)c2ccccc2C1=O)c1ccc2c(c1)CCCC2 (stereo not drawn) | -103 | 9.1* | 4 | -7
Cc1ccc(-c2ccc(C(=O)Nc3ccccc3)o2)c2ccccc12 | 1 | 5 | 3 | 0
COc1ccccc1NC(=O)c1c(Nc2ccccc2F)sc(C(=O)Nc2cccc(Cl)c2)c1N | -54 | 11* | 4 | 8
O=C(Nc1ccc(F)cc1F)c1ccc(COc2c(F)c(F)cc(F)c2F)o1 | -38 | 8.6* | 4 | -13
CC(NS(=O)(=O)c1ccccc1)C(c1cccs1)N1CCN(c2ccccc2)CC1 (stereo not drawn) | -32 | 1 | 2 | -5
COc1ccc(-n2c(SCC3OCCO3)nc3c(sc(=S)n3-c3ccccc3)c2=O)cc1OC | . | 8.6* | . | .
Cc1ccc[n+](CC(=O)c2cc3ccccc3oc2=O)c1 | -26 | 3 | 2 | 36*
Cc1cccc2nc(COc3ccc(-c4ccccc4)cc3)cn12 | . | 0 | . | .
N#CCCN(Cc1cccnc1)C(=O)c1sc2cc(F)ccc2c1Cl | -58 | 1 | 9 | 8
O/N=C/c1ccc(OCc2ccccc2)c(Cl)c1 | -20 | -2 | 3 | -5
O=c1c(Cl)c(NCc2ccc(F)cc2)cnn1C12CC3CC(CC(C3)C1)C2 | -12 | 2 | 36* | 2
CCOC(=O)c1sc(=S)sc1SCc1cccc(C(F)(F)F)c1 | -51 | 8.9* | 11 | 0
CN(C)c1ccc(-c2nnn(CC(=O)NCc3ccc4c(c3)OCO4)n2)cc1 | . | 2 | . | .
COc1ccc2nc(NC3=NC(C(=O)Nc4ccc(C)cc4)CC(=O)N3)nc(C)c2c1 (stereo not drawn) | -25 | 1 | 8 | 0
COc1ccc([N+](=O)[O-])cc1NC(=O)CSc1ccc2ccccc2c1 | -27 | 8.4* | 7 | 1
CSCCC(NS(=O)(=O)c1ccc(Cl)cc1)C(=O)OCC(=O)c1ccc(F)cc1 (stereo not drawn) | -25 | 8 | 16 | 36*
SMILES | Yeast growth inh | RAM inhibit | Measles CPE | Yeast lifespan up
O=C(c1ccc(Cl)c(Cl)c1)N1CCC(=O)N(C(COCc2cccc(C(F)(F)F)c2)Cc2ccccc2)CC1 (stereo not drawn) | -39 | 9.0* | 7 | 7
O=C(c1ccccc1F)N1CCN(c2ccc([N+](=O)[O-])c(NCC3CCCO3)c2)CC1 (stereo not drawn) | . | 1 | . | .
Cc1cc(SCC(=O)c2ccc3c(c2)OCO3)nc2ccccc12 | -3 | 8 | 31* | -7
CC(=O)Oc1ccc(-c2cccc(C(=O)N(C)c3ccc(O)cc3)c2)cc1 | . | 0 | . | .
CS/C(=N\S(=O)(=O)c1cccs1)Nc1ccc(Br)cc1F | -10 | 1 | 5 | 31*
O=C(NCCNCCO)c1c(O)c2cccc3c2n(c1=O)CCC3 | -10 | -1 | 4 | 33*
CCOc1ccc(S(=O)(=O)n2cc(F)c(=O)[nH]c2=O)cc1 | . | 2 | . | .
CC(=O)c1ccc(NC(=S)NN2C(C)CCCC2C)cc1 (stereo not drawn) | . | 3 | . | .
CCOC(=O)CSc1nc(Cc2ccccc2)nc2ccccc12 | . | -1 | . | .
Cc1cccc(NC(=O)CCc2ccc(S(=O)(=O)NC3CCCCC3)cc2)c1 | -18 | 0 | 10 | -4
O=C(N/N=C\CCc1ccccc1)c1ccco1 | 7 | 1 | 57* | 8
COc1cccc(NC(=O)c2ccncc2)c1 | 11 | 0 | 7 | -20

From PubChem
